Laboratory results as given in ChEMBL document CHEMBL3227917, “Structure-activity relationships of dimeric Catharanthus alkaloids. 2. Experimental antitumor activities of N-substituted deacetylvinblastine amide (vindesine) sulfates” (J Med Chem, 1979).

What was measured:
[1] = Antitumor activity against mouse Gardner lymphosarcoma allografted in C3H mouse assessed as tumor growth inhibition at 0.40 mg/kg, ip administered daily for 8 to 10 days; assay type: functional; conditions: route intraperitoneal, read-out: TGI
In short: (§1)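 Gardner lymphosarcoma in C3H mice; sulfate salts unless noted, given ip daily for 8–10 days, treatment starting 8 days after tumor implantation. Tumor growth inhibition scored as –, 0–25%; +, 26–50%; ++, 51–75%; +++, 76–100%; T, lethal to ≥5 of 10 animals per group. Average of one or more tests.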

[2] = Antitumor activity against mouse Gardner lymphosarcoma allografted in C3H mouse assessed as tumor growth inhibition at 0.20 mg/kg, ip administered daily for 8 to 10 days; assay type: functional; conditions: route intraperitoneal, read-out: TGI; in short: as §1
[3] = Antitumor activity against mouse Ridgway osteogenic sarcoma allografted in AKR mouse assessed as tumor growth inhibition at 0.20 mg/kg, ip administered daily for 8 to 10 days compound treatment commenced 8 days after tumor implantation; assay type: functional; conditions: route intraperitoneal, read-out: TGI
[4] = Antitumor activity against mouse Ridgway osteogenic sarcoma allografted in AKR mouse assessed as tumor growth inhibition at 0.40 mg/kg, ip administered daily for 8 to 10 days compound treatment commenced 8 days after tumor implantation; assay type: functional; conditions: route intraperitoneal, read-out: TGI
Mus musculus [5] = experiment: Toxicity in C3H mouse allografted with mouse Gardner lymphosarcoma assessed as lethality at 0.40 mg/kg, ip administered daily for 8 to 10 days; assay type: organism-based; parameters: dose 0.4 mg/kg, route intraperitoneal; conditions: in vivo, 0.4 mg/kg
In short: (§2)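 Tumor-bearing mice given sulfate salts ip daily for 8–10 days; values are the average of one or more tests. Toxic means lethal to ≥5 of 10 animals per group.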

[6] = Antitumor activity against mouse Gardner lymphosarcoma allografted in C3H mouse assessed as tumor growth inhibition at 0.10 mg/kg, ip administered daily for 8 to 10 days; assay type: functional; conditions: route intraperitoneal, read-out: TGI; in short: as §1
Mus musculus [7] = experiment: Toxicity in AKR mouse allografted with mouse Ridgway osteogenic sarcoma assessed as lethality at 0.40 mg/kg, ip administered daily for 8 to 10 days compound treatment commenced 8 days after tumor implantation; assay type: organism-based; parameters: dose 0.4 mg/kg, route intraperitoneal; conditions: in vivo, 0.4 mg/kg; in short: as §2
[8] = Antitumor activity against mouse Gardner lymphosarcoma allografted in C3H mouse assessed as tumor growth inhibition at 0.05 mg/kg, ip administered daily for 8 to 10 days; assay type: functional; conditions: route intraperitoneal, read-out: TGI; in short: as §1
B16 [9] = experiment: Antitumor activity against mouse B16 cells allografted in C57BL/6 mouse assessed as prolongation of host survival at 0.60 mg/kg, ip administered on days 1,5 and 9; assay type: functional; conditions: route intraperitoneal
In short: (§3)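 B16 melanoma cells (10⁶ inoculum) implanted ip in C57BL/6 mice; groups of 10. Sulfate salts unless noted, given ip on days 1, 5 and 9. Single test. Survival prolongation is expressed as percent versus controls, with survivors counted on day 60. Toxic means deaths of ≥5 of 10 animals before the first control death.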

B16 [10] = experiment: Antitumor activity against mouse B16 cells allografted in C57BL/6 mouse assessed as prolongation of host survival at 0.90 mg/kg, ip administered on days 1,5 and 9; assay type: functional; conditions: route intraperitoneal; in short: as §3
B16 [11] = experiment: Antitumor activity against mouse B16 cells allografted in C57BL/6 mouse assessed as prolongation of host survival at 1.20 mg/kg, ip administered on days 1,5 and 9; assay type: functional; conditions: route intraperitoneal; in short: as §3
CHO [12] = experiment: Mitotic arrest in CHO cells assessed as increase in cell accumulation at 0.02 ug/ml; assay type: functional, Cricetulus griseus
In short: (§4)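 Chinese hamster ovary cells in tissue culture, scored for mitotic arrest as increase in cells in mitotic arrest over control: +++, 40–50%; ++, 15–40%; +, 10–15%; ±, 7–10%; –, 3–7%. Cytotoxicity noted separately.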

CHO [13] = experiment: Mitotic arrest in CHO cells assessed as increase in cell accumulation at 0.002 ug/ml; assay type: functional, Cricetulus griseus; in short: as §4
CHO [14] = experiment: Mitotic arrest in CHO cells assessed as increase in cell accumulation at 0.2 ug/ml; assay type: functional, Cricetulus griseus; in short: as §4

Structure (SMILES) | inhibition in vivo at 0.4 mg/kg [1] | inhibition in vivo at 0.2 mg/kg [2] | inhibition in vivo at 0.2 mg/kg [3] | Activity (Mus musculus [5]) | inhibition in vivo at 0.1 mg/kg [6] | inhibition in vivo at 0.05 mg/kg [8] | further results
CCCCCCNC(=O)[C@@]1(O)[C@H](O)[C@]2(CC)C=CCN3CC[C@@]4(c5cc([C@@]6(C(=O)OC)C[C@@H]7CN(CCc8c6[nH]c6ccccc86)C[C@](O)(CC)C7)c(OC)cc5N(C)[C@@H]14)[C@@H]32 | 0% | 26% | 0% |  |  |  | inhibition in vivo at 0.4 mg/kg [4]: 0%
CC[C@]1(O)C[C@H]2CN(CCc3c([nH]c4ccccc34)[C@@](C(=O)OC)(c3cc4c(cc3OC)N(C)[C@H]3[C@@](O)(C(=O)NC5CCCCC5)[C@H](O)[C@]5(CC)C=CCN6CC[C@]43[C@@H]65)C2)C1 | 26% | 0% | 26% |  |  |  | inhibition in vivo at 0.4 mg/kg [4]: 51%
C=CCNC(=O)[C@@]1(O)[C@H](O)[C@]2(CC)C=CCN3CC[C@@]4(c5cc([C@@]6(C(=O)OC)C[C@@H]7CN(CCc8c6[nH]c6ccccc86)C[C@](O)(CC)C7)c(OC)cc5N(C)[C@@H]14)[C@@H]32.O=S(=O)(O)O |  | 76% |  | Toxic | 0% |  | 
C#CCNC(=O)[C@@]1(O)[C@H](O)[C@]2(CC)C=CCN3CC[C@@]4(c5cc([C@@]6(C(=O)OC)C[C@@H]7CN(CCc8c6[nH]c6ccccc86)C[C@](O)(CC)C7)c(OC)cc5N(C)[C@@H]14)[C@@H]32.O=S(=O)(O)O |  | 76% |  | Toxic | 51% |  | 
CC[C@]1(O)C[C@H]2CN(CCc3c([nH]c4ccccc34)[C@@](C(=O)OC)(c3cc4c(cc3OC)N(C)[C@H]3[C@@](O)(C(=O)N5CCCC5)[C@H](O)[C@]5(CC)C=CCN6CC[C@]43[C@@H]65)C2)C1.O=S(=O)(O)O |  | 0% | 51% | Toxic |  |  | Activity (Mus musculus [7]): Toxic
CC[C@]1(O)C[C@H]2CN(CCc3c([nH]c4ccccc34)[C@@](C(=O)OC)(c3cc4c(cc3OC)N(C)[C@H]3[C@@](O)(C(=O)NCCC#N)[C@H](O)[C@]5(CC)C=CCN6CC[C@]43[C@@H]65)C2)C1 | 76% | 76% |  |  | 0% | 0% | 
CC[C@]1(O)C[C@H]2CN(CCc3c([nH]c4ccccc34)[C@@](C(=O)OC)(c3cc4c(cc3OC)N(C)[C@H]3[C@@](O)(C(=O)NCC(O)CO)[C@H](O)[C@]5(CC)C=CCN6CC[C@]43[C@@H]65)C2)C1 (stereo partly drawn) | 51% | 26% | 26% |  |  |  | inhibition in vivo at 0.4 mg/kg [4]: 76%
CC[C@]1(O)C[C@H]2CN(CCc3c([nH]c4ccccc34)[C@@](C(=O)OC)(c3cc4c(cc3OC)N(C)[C@H]3[C@@](O)(C(=O)NCCOC(C)=O)[C@H](O)[C@]5(CC)C=CCN6CC[C@]43[C@@H]65)C2)C1.O=S(=O)(O)O |  | 76% | 76% | Toxic | 51% | 26% | Activity (Mus musculus [7]): Toxic
CCCC(=O)OCCNC(=O)[C@@]1(O)[C@H](O)[C@]2(CC)C=CCN3CC[C@@]4(c5cc([C@@]6(C(=O)OC)C[C@@H]7CN(CCc8c6[nH]c6ccccc86)C[C@](O)(CC)C7)c(OC)cc5N(C)[C@@H]14)[C@@H]32.O=S(=O)(O)O |  | 76% | 76% | Toxic | 51% | 0% | Activity (Mus musculus [7]): Toxic
CCCCCCCCCCCCCCCCCC(=O)OCCNC(=O)[C@@]1(O)[C@H](O)[C@]2(CC)C=CCN3CC[C@@]4(c5cc([C@@]6(C(=O)OC)C[C@@H]7CN(CCc8c6[nH]c6ccccc86)C[C@](O)(CC)C7)c(OC)cc5N(C)[C@@H]14)[C@@H]32 | 76% | 51% |  |  | 0% | 0% | 
CC[C@]1(O)C[C@H]2CN(CCc3c([nH]c4ccccc34)[C@@](C(=O)OC)(c3cc4c(cc3OC)N(C)[C@H]3[C@@](O)(C(=O)NCCSC(c5ccccc5)(c5ccccc5)c5ccccc5)[C@H](O)[C@]5(CC)C=CCN6CC[C@]43[C@@H]65)C2)C1 | 0% | 0% |  |  | 0% |  | survival at 0.6 mg/kg (B16 [9]): 0%; survival at 0.9 mg/kg (B16 [10]): 1%; survival at 1.2 mg/kg (B16 [11]): 4%
CC[C@]1(O)C[C@H]2CN(CCc3c([nH]c4ccccc34)[C@@](C(=O)OC)(c3cc4c(cc3OC)N(C)[C@H]3[C@@](O)(C(=O)NCCSC(c5ccc(OC)cc5)(c5ccc(OC)cc5)c5ccc(OC)cc5)[C@H](O)[C@]5(CC)C=CCN6CC[C@]43[C@@H]65)C2)C1 | 0% | 0% |  |  | 0% |  | survival at 0.6 mg/kg (B16 [9]): 16%; survival at 0.9 mg/kg (B16 [10]): 28%; survival at 1.2 mg/kg (B16 [11]): 35%
CC[C@]1(O)C[C@H]2CN(CCc3c([nH]c4ccccc34)[C@@](C(=O)OC)(c3cc4c(cc3OC)N(C)[C@H]3[C@@](O)(C(=O)NCCSSCCNC(C)=O)[C@H](O)[C@]5(CC)C=CCN6CC[C@]43[C@@H]65)C2)C1 | 51% | 0% |  |  | 0% |  | survival at 0.6 mg/kg (B16 [9]): 93%; survival at 0.9 mg/kg (B16 [10]): 118%; survival at 1.2 mg/kg (B16 [11]): 127%
CC[C@]1(O)C[C@H]2CN(CCc3c([nH]c4ccccc34)[C@@](C(=O)OC)(c3cc4c(cc3OC)N(C)[C@H]3[C@@](O)(C(=O)NCC=O)[C@H](O)[C@]5(CC)C=CCN6CC[C@]43[C@@H]65)C2)C1 | 76% | 76% |  |  | 26% | 0% | 
CC[C@]1(O)C[C@H]2CN(CCc3c([nH]c4ccccc34)[C@@](C(=O)OC)(c3cc4c(cc3OC)N(C)[C@H]3[C@@](O)(C(=O)NCC(OC)OC)[C@H](O)[C@]5(CC)C=CCN6CC[C@]43[C@@H]65)C2)C1.O=S(=O)(O)O |  | 76% |  | Toxic | 76% | 0% | 
CC[C@]1(O)C[C@H]2CN(CCc3c([nH]c4ccccc34)[C@@](C(=O)OC)(c3cc4c(cc3OC)N(C)[C@H]3[C@@](O)(C(=O)NCCC(=N)OC)[C@H](O)[C@]5(CC)C=CCN6CC[C@]43[C@@H]65)C2)C1 | 0% | 0% |  |  | 0% | 0% | 
CC[C@]1(O)C[C@H]2CN(CCc3c([nH]c4ccccc34)[C@@](C(=O)OC)(c3cc4c(cc3OC)N(C)[C@H]3[C@@](O)(C(=O)NCCc5ccc(O)cc5)[C@H](O)[C@]5(CC)C=CCN6CC[C@]43[C@@H]65)C2)C1 | 26% | 0% |  |  | 0% |  | survival at 0.6 mg/kg (B16 [9]): 125%; survival at 0.9 mg/kg (B16 [10]): 152%; survival at 1.2 mg/kg (B16 [11]): 190%
CC[C@]1(O)C[C@H]2CN(CCc3c([nH]c4ccccc34)[C@@](C(=O)OC)(c3cc4c(cc3OC)N(C)[C@H]3[C@@](O)(C(=O)NCCc5ccc(O)c(O)c5)[C@H](O)[C@]5(CC)C=CCN6CC[C@]43[C@@H]65)C2)C1 | 26% | 0% |  |  | 0% |  | survival at 0.6 mg/kg (B16 [9]): 28%; survival at 0.9 mg/kg (B16 [10]): 128%; survival at 1.2 mg/kg (B16 [11]): 154%
CC[C@]1(O)C[C@H]2CN(CCc3c([nH]c4ccccc34)[C@@](C(=O)OC)(c3cc4c(cc3OC)N(C)[C@H]3[C@@](O)(C(=O)OC)[C@H](O)[C@]5(CC)C=CCN6CC[C@]43[C@@H]65)C2)C1 |  |  |  |  |  |  | Activity (CHO [12]): 40%; Activity (CHO [13]): 3%
COc1cc2c(c(OC)c1OC)-c1ccc(OC)c(=O)cc1[C@@H](NC(C)=O)CC2 [COLCHICINE] |  |  |  |  |  |  | Activity (CHO [12]): 3%; Activity (CHO [14]): 15%
